Data reported in ChEMBL document CHEMBL1145195 (J Med Chem, 2005).
pKi: −log10 of the molar value.

Tests used:
Coagulation factor X [1] = target: T1, Coagulation factor X (Homo sapiens, UniProt P00742); test: Binding affinity against human Coagulation factor Xa
Target sequence in this assay (P00742 41-179 limits assumed): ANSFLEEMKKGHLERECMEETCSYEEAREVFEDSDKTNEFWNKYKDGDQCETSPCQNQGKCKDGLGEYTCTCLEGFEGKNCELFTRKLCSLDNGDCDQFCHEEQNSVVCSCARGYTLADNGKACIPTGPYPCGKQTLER
Target sequence in this assay (P00742 235-488 limits assumed): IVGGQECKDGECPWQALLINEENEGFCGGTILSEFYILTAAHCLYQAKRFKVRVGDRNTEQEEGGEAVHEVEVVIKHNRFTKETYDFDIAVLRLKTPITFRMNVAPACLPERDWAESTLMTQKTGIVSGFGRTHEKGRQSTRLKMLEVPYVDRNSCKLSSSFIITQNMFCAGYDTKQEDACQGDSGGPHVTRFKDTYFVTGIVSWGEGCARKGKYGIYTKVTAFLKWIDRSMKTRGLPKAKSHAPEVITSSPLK

[2] = Binding affinity of compound was determined against human plasma protein; assay type: ADME, cell-free
Outline: (§1)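 Human or rabbit plasma protein binding determined by equilibrium dialysis.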

[3] = Activated partial thromboplastin time was determined in human plasma; assay type: functional
Outline: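 Pooled human plasma obtained by centrifugation at 2000g for 10 min, kept on ice. Inhibitor taken from a 10 mM DMSO stock, diluted in plasma, held on ice. Five to seven concentrations, each in duplicate. Alexin aPTT reagent added after plasma warmed 1 min at 37 °C. Clotting time compared with control plasma; the concentration doubling aPTT is reported.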

Caco-2 [4] = test: Apparent cell permeability in Caco-2 cell line; assay type: functional, cell-based; settings: Homo sapiens
Prothrombin = Prothrombin (Homo sapiens, UniProt P00734); test: Binding affinity against human thrombin
Coagulation factor IX = Coagulation factor IX (Homo sapiens, UniProt P00740); test: Binding affinity against human Coagulation factor IX
Serine protease 1 = Serine protease 1 (Homo sapiens, UniProt P07477); test: Binding affinity determined against human trypsin
[5] = target: Urokinase-type plasminogen activator (Homo sapiens, UniProt P00749); test: Binding affinity determined against human urokinase
Chymotrypsinogen B = Chymotrypsinogen B (Homo sapiens, UniProt P17538); test: Binding affinity determined against human Chymotrypsin
Outline: (§2)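 Absorbance at 405 nm followed for 30 min. Percent activity taken from rates against no-inhibitor controls, then converted to Ki using Km and substrate concentration. Run in duplicate alongside internal standards.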

[6] = target: Vitamin K-dependent protein C (Homo sapiens, UniProt P04070); test: Binding affinity determined against human activated protein C; outline: as §2
[7] = Oral bioavailability in dogs at 0.2 mg/kg (n=2); assay type: ADME, organism-based, Canis lupus familiaris; settings: dog, in vivo
Outline: (§3)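 Dog pharmacokinetics with compounds given as TFA salts in an N-in-1 (cassette) format, at 0.4 mg/kg intravenously and 0.2 mg/kg orally.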

Coagulation factor VII = target: T2, Coagulation factor VII (Homo sapiens, UniProt P08709); test: Binding affinity against human Coagulation factor VII
T2 sequence (P08709 whole entry): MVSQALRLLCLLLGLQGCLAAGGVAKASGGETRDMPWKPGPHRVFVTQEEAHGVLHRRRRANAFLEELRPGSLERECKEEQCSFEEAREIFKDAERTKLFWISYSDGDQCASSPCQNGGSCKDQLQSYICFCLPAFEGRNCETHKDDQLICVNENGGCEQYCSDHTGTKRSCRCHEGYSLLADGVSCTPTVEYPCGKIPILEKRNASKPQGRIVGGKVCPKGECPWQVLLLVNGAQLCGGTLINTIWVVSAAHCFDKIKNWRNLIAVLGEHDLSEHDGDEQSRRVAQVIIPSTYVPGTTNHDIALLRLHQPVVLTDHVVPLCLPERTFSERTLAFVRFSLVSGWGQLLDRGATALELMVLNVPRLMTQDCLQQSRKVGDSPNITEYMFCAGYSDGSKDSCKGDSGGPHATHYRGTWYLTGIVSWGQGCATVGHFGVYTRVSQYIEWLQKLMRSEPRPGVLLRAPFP

[8] = Steady state volume of distribution in dogs at 0.4 mg/kg intravenous administration; assay type: ADME, organism-based, Canis lupus familiaris; design: dose 0.4 mg/kg, route intravenous; settings: dog, in vivo, read-out: Vdss; outline: as §3
[9] = Clearance in dogs at 0.4 mg/kg intravenous administration; assay type: ADME, organism-based, Canis lupus familiaris; design: dose 0.4 mg/kg, route intravenous; settings: dog, in vivo; outline: as §3
[10] = Oral bioavailability of compound was determined in dogs upon administration of 0.2 mg/kg; assay type: ADME, organism-based, Canis lupus familiaris; settings: dog, in vivo; outline: as §3
[11] = Half life period in dogs at 0.4 mg/kg intravenous administration; assay type: ADME, organism-based, Canis lupus familiaris; design: dose 0.4 mg/kg, route intravenous; settings: dog, in vivo; outline: as §3
Coagulation factor X [12] = target: T1, Coagulation factor X; test: Binding affinity against blood clotting factor X
Target sequence in this assay (P00742 whole entry, looked up): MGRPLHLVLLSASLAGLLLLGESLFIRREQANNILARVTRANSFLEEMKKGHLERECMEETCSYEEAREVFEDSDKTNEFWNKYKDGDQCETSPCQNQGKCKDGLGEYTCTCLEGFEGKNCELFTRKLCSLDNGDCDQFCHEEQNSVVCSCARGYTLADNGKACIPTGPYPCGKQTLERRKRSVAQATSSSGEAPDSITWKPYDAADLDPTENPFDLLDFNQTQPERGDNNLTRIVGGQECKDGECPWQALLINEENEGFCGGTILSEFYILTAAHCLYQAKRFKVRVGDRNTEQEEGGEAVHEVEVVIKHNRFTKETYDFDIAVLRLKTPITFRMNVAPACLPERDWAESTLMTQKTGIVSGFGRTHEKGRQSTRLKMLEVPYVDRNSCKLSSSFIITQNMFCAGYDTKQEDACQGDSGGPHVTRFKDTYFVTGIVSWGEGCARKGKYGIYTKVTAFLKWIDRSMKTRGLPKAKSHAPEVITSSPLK

[13] = Binding affinity of compound was determined against rabbit plasma protein; assay type: ADME, cell-free, Oryctolagus cuniculus; outline: as §1
[14] = Binding affinity against human plasma protein was determined; assay type: ADME, cell-free; outline: as §1
[15] = Half life in dogs upon 0.4 mg/kg intravenous administration; assay type: ADME, organism-based, Canis lupus familiaris; design: dose 0.4 mg/kg, route intravenous; settings: dog, in vivo
Outline: (§4)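 Dogs dosed with the compounds as TFA salts in an N-in-1 (cassette) format, 0.4 mg/kg intravenously and 0.2 mg/kg orally.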

Coagulation factor XI = Coagulation factor XI (Homo sapiens, UniProt P03951); test: Binding affinity determined against coagulation factor XI; outline: as §2
[16] = Steady state volume of distribution in dogs upon 0.4 mg/kg intravenous administration; assay type: ADME, organism-based, Canis lupus familiaris; design: dose 0.4 mg/kg, route intravenous; settings: dog, in vivo, read-out: Vdss; outline: as §4
[17] = Oral bioavailability of compound was determined in dogs upon 0.2 mg/kg administration; assay type: ADME, organism-based, Canis lupus familiaris; settings: dog, in vivo; outline: as §4
Caco-2 [18] = test: Apparent permeability in Caco-2 (human carcinoma) cells

Sequence of Serine protease 1 (P07477 whole entry): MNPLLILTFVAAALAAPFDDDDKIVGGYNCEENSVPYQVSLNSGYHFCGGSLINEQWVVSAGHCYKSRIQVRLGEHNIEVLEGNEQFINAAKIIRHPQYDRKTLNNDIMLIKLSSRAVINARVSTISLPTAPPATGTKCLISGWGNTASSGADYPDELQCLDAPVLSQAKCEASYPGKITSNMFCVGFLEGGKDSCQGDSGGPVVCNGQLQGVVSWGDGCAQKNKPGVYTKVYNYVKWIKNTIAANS
Sequence of Chymotrypsinogen B (P17538 34-164 limits assumed, other chains not shown): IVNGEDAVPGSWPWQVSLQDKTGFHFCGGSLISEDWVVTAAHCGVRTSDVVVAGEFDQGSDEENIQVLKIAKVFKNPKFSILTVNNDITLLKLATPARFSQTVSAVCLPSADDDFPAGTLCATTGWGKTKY
Sequence of Chymotrypsinogen B (P17538 167-263 limits assumed, other chains not shown): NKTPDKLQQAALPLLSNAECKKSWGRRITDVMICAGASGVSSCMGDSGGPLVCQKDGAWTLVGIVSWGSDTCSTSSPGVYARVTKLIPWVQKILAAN
Sequence of Vitamin K-dependent protein C (P04070 43-197 limits assumed): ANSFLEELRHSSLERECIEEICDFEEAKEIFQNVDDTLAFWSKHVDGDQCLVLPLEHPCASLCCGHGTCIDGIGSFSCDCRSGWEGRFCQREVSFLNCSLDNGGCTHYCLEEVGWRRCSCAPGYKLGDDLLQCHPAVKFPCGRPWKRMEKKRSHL
Sequence of Vitamin K-dependent protein C (P04070 212-461 limits assumed): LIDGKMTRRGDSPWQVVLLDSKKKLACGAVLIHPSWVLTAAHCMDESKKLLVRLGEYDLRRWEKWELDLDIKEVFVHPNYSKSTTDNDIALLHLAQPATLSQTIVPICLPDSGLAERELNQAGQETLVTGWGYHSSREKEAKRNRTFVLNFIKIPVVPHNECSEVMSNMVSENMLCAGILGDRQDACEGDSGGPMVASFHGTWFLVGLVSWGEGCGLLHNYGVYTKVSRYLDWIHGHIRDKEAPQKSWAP
Sequence of Coagulation factor XI (P03951 19-387 limits assumed): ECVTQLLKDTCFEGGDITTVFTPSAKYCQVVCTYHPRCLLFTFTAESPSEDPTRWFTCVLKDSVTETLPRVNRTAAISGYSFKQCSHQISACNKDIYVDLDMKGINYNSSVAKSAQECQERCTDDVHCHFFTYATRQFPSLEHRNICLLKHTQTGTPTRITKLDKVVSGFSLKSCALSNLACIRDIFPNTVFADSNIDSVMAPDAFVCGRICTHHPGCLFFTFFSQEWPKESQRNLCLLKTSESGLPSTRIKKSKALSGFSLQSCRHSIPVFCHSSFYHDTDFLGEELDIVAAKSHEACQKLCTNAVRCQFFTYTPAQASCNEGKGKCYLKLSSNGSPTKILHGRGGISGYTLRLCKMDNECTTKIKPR
Sequence of Coagulation factor XI (P03951 388-625 limits assumed): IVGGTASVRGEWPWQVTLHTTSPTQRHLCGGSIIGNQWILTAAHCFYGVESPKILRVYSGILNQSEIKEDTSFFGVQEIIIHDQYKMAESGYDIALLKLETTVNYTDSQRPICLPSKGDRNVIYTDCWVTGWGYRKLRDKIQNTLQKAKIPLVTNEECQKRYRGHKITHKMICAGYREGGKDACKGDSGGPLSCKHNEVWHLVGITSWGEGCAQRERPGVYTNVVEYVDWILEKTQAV
Sequence of Coagulation factor IX (P00740 47-191 limits assumed): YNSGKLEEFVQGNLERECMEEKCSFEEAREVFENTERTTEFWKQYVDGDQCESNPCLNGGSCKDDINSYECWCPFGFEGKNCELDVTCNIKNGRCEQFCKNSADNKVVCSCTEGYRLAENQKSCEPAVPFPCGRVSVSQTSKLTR
Sequence of Coagulation factor IX (P00740 227-461 limits assumed): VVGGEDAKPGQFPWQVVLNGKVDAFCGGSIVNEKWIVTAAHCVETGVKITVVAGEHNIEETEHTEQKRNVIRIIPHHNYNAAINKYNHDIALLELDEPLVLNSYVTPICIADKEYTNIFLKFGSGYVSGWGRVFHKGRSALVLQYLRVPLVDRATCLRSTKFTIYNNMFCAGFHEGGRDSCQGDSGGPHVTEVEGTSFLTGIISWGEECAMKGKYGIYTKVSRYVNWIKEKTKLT

SMILES	pKi (Coagulation factor X [1])	concentration doubling aPTT [3] [µM]	Permeability (Caco-2 [4]) [×10⁻⁶ cm/s]	pKi (Prothrombin)	pKi (Serine protease 1)	further results
Cc1nccn1-c1ccc(NC(=O)c2cc(C(F)(F)F)nn2-c2ccc3onc(N)c3c2)c(F)c1	9.15	24.4	7.41	–	–	Binding [2]: 98%
Nc1noc2ccc(-n3nc(C(F)(F)F)cc3C(=O)Nc3ccc(-n4ccnc4CO)cc3F)cc12	9.00	–	0.1	5.77	–	–
Nc1noc2ccc(-n3nc(C(F)(F)F)cc3C(=O)Nc3ccc(-n4ccnc4CN4CCCC4)cc3F)cc12	9.43	–	23	6.22	–	–
CS(=O)(=O)c1ccccc1-c1ccc(NC(=O)c2cc(C(F)(F)F)nn2-c2ccc3onc(N)c3c2)c(F)c1	10.05	–	< 0.1	5.20	< 5.28	pKi (Coagulation factor IX): 5.46; pKi [5]: 4.80; pKi (Chymotrypsinogen B): 5.64; pKi [6]: 4.55; bioavailability [7]: 2%; pKi (Coagulation factor VII): < 4.82
Cc1nccn1-c1ccc(NC(=O)c2cc(C(F)(F)F)nn2-c2ccc3onc(N)c3c2)c(C#N)c1	9.28	–	< 0.1	–	–	–
Cn1ccnc1-c1ccc(NC(=O)c2cc(C(F)(F)F)nn2-c2ccc3onc(N)c3c2)c(F)c1	9.29	9.4	4.69	7.47	< 5.60	–
Cc1nccn1-c1ccc(NC(=O)c2cc(C(F)(F)F)nn2-c2ccc3onc(N)c3c2)c(-n2ccnc2C)c1	8.80	–	–	6.10	–	–
Nc1noc2ccc(-n3nc(C(F)(F)F)cc3C(=O)Nc3ccc(C(=O)N4CCCC4)cc3F)cc12	9.04	13.8	24.9	5.10	< 5.28	–
CNCc1nccn1-c1ccc(NC(=O)c2cc(C(F)(F)F)nn2-c2ccc3onc(N)c3c2)c(F)c1	9.77	5.9	0.2	5.77	–	Vd [8]: 4.6 L/kg; Binding [2]: 85.6%; clearance [9]: 18.3 mL/min/kg; bioavailability [10]: 27%; half-life [11]: 3.7 h; pKi (Coagulation factor X [12]): 9.77
CCc1nccn1-c1ccc(NC(=O)c2cc(C(F)(F)F)nn2-c2ccc3onc(N)c3c2)c(F)c1	9.14	14.3	3.32	–	–	Binding [2]: 95%
COc1cc(-n2ccnc2C)ccc1NC(=O)c1cc(C(F)(F)F)nn1-c1ccc2onc(N)c2c1	8.55	–	–	6.70	–	–
NCc1nccn1-c1ccc(NC(=O)c2cc(C(F)(F)F)nn2-c2ccc3onc(N)c3c2)c(F)c1	8.52	–	–	5.46	–	–
CS(=O)(=O)c1ccccc1-c1ccc(NC(=O)c2cc(C(F)(F)F)nn2-c2cccc(CN)c2)c(F)c1	–	–	–	–	–	pKi [5]: < 4.77; pKi (Chymotrypsinogen B): < 4.77; ID50 (Oryctolagus cuniculus): 1.1 µmol/kg/h
Nc1noc2ccc(-n3nc(C(F)(F)F)cc3C(=O)Nc3ccc(-c4ccccc4S(N)(=O)=O)cc3F)cc12	9.80	–	< 0.1	5.64	< 5.80	–
CC(C)c1nccn1-c1ccc(NC(=O)c2cc(C(F)(F)F)nn2-c2ccc3onc(N)c3c2)c(F)c1	8.80	–	–	–	–	–
Cc1nccn1-c1ccc(NC(=O)c2cc(C(F)(F)F)nn2-c2ccc3onc(N)c3c2)c(C(N)=O)c1	8.11	–	–	< 4.68	–	–
Nc1noc2ccc(-n3nc(C(F)(F)F)cc3C(=O)Nc3ccc(N4CCOCC4)cc3F)cc12	8.20	–	–	4.70	< 5.28	–
Cc1nccn1-c1ccc(NC(=O)c2cc(C(F)(F)F)nn2-c2ccc3onc(N)c3c2)cc1	9.22	–	0.82	5.96	–	–
CN(C)Cc1nccn1-c1ccc(NC(=O)c2cc(C(F)(F)F)nn2-c2ccc3onc(N)c3c2)c(F)c1.Cl [RAZAXABAN HYDROCHLORIDE]	–	–	–	–	–	Binding [13]: 93.4%; Binding [14]: 90.5%; half-life [15]: 3.4 h; pKi [6]: 4.71; pKi (Coagulation factor XI): < 4.92; Vd [16]: 5.3 L/kg; bioavailability [17]: 84%; ID50 (Oryctolagus cuniculus): 1.6 µmol/kg/h; Permeability (Caco-2 [18]): 5.56 ×10⁻⁶ cm/s
Nc1noc2ccc(-n3nc(C(F)(F)F)cc3C(=O)Nc3ccc(-c4ccncc4S(N)(=O)=O)cc3F)cc12	10.00	15.5	0.54	6.13	< 5.38	–
